Insulin prom inh = TRM-6 insulin promoter activity inhibition; AID 1273; inhibition, % at 2 µM; TRM-6 cells (human fetal islet line), insulin promoter-eGFP reporter, imaging; reporter expression induced with tamoxifen; hit rate 0.9% among 130,000;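 active = inhibition above the mean plus 3 SD, with well images judged a real hit on visual review, cut at about 60% in these data, passing the limit was not always enough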
NPY-Y1 PAM-ag = potentiates or activates human NPY-Y1 receptor; P25929; NPY-Y1 expressing cells, potentiator/agonist activation; activation, % at 3.6 µM; hit rate 0.37% among 220,000; AID 1304; in the data active = activation above about 33%, passing the limit was not always enough;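 note: cells stimulated with NPY at EC10 then isoproterenol at EC100; 0% = low agonist plus stimulus and 100% = saturating agonist plus stimulus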
Target sequence (P25929 whole entry, looked up): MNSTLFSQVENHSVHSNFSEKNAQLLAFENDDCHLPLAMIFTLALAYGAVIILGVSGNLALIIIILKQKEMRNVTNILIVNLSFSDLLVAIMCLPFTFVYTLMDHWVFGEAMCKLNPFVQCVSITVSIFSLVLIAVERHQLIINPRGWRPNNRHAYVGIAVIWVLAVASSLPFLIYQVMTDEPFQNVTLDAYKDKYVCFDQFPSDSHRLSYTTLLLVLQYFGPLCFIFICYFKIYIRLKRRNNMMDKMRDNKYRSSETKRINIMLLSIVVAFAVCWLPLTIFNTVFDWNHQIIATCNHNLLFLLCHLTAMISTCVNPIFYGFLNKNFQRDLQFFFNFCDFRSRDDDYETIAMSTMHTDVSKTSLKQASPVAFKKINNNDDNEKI
NPY Y1 blocker = blocks the human neuropeptide Y Y1 receptor; P25929; HEK293-CNG Y1 cells, membrane potential fluorescence; NPY at EC95, then isoproterenol; inhibition, % at 3.6 µM; hit rate 1% among 200,000;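 active = inhibition above the campaign mean inhibition of all tested compounds plus 3 SD, cut at about 20% in these data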;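 note: 0% = DMSO wells given NPY plus isoproterenol and 100% = isoproterenol alone without NPY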
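Test system – HEK293 Y1/CNG channel cell line · Also added – NPY agonist 25 nM, then isoproterenol 1 µM plus Ro 20-1724 25 µM · Compound dosing – one concentration, 3.6 µM, in 0.4% DMSO · Schedule – compound incubation 1 h at room temperature, readout 45 min post-stimulation · Technique – fluorescence, membrane potential probe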
RAM network inh = inhibitors of the yeast RAM network; inhibition, % at 50 µM; S. cerevisiae dse1pr::URA3 reporter, 5-FOA growth OD615, 2 d; analog-sensitive cbk1-as2 kinase mutant strain; hit rate 1.8% among 190,000;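 active = inhibition above a set limit, 3 SD over mean compound inhibition, cut at about 8.4% in these data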;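 note: 0% = DMSO-only wells with no growth and 100% = 10 µM 1-NA-PP1 full growth; inhibition rescues growth on 5-FOA so higher OD means more RAM inhibition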
NPY Y2 blocker = blocks the human neuropeptide Y Y2 receptor. P49146. NPY-Y2 expressing cells, antagonist mode. inhibition, % at 2.7 µM. hit rate 0.99% among 140,000; in the data active = inhibition above about 17%;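 note: 0% = vehicle with agonist challenge and 100% = reference antagonist with challenge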
NPY-Y2 PAM-ag = potentiators or agonists of human neuropeptide Y receptor Y2. P49146. cells expressing NPY-Y2, potentiator/agonist read-out. activation, % at 3.6 µM. hit rate 0.45% among 220,000. AID 1359; in the data active = activation above about 27%;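 note: cells stimulated with NPY near EC25 plus isoproterenol at EC100; 0% = vehicle plus submaximal agonist and 100% = vehicle plus saturating agonist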
NPY-Y1 confirm = confirmation of human NPY-Y1 receptor potentiators or agonists | hit rate 20% among 280 | cell-based NPY-Y1 potentiator/agonist assay | shares compounds with NPY-Y1 PAM-ag | activation, % at 3.6 µM | AID 1546; in the data active = activation above about 45%;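 note: cells challenged with NPY at its EC10 plus isoproterenol stimulus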
NPY-Y2 counter = potentiates or activates NPY-Y2, counter-screen for NPY-Y1 hits; hit rate 20% among 280; activation, % at 3.6 µM; HEK293-CNG cells, membrane-potential fluorescence (FLIPR), 1536-well; shares compounds with NPY-Y1 PAM-ag; in the data active = activation above about 33%
NPY-Y1 ag = activates human NPY-Y1, counter-screen for NPY-Y1 potentiators; hit rate 50% among 280; activation, % at 3.6 µM; shares compounds with NPY-Y1 PAM-ag; HEK293 Y1-CNGC, membrane potential fluorescence, agonist mode; AID 1697;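 active = percent activation above the mean of DMSO-only control wells plus 3 SD of those wells, cut at about 18% in these data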;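 note: cells challenged with isoproterenol plus Ro 20-1724 with no NPY in test wells; Y1 agonism lowers isoproterenol-driven cAMP and reduces probe fluorescence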
NPY-Y2 ag = activates human NPY-Y2, counter-screen for NPY-Y1 hits | shares compounds with NPY-Y1 PAM-ag | HEK293 Y2-CNGC, membrane potential fluorescence, agonist mode | activation, % at 3.6 µM | hit rate 67% among 280 | AID 1698;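 active = activation above the solvent-only control wells' mean plus 3 SD, cut at about 11% in these data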;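 note: 0% = DMSO with isoproterenol and 100% = 40 nM NPY maximal response; agonism lowers cAMP so well fluorescence drops in active wells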
CNGC counter = counter-screen for NPY-Y1 potentiators or agonists: CNG channel inhibitors; shares compounds with NPY-Y1 PAM-ag; HEK293-CNG parental, isoproterenol cAMP, membrane potential fluorescence; inhibition, % at 3.6 µM; hit rate 42% among 280; AID 1704;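 active = inhibition above the mean of stimulated solvent-only control wells plus 3 SD, cut at about 22% in these data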;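 note: 0% = isoproterenol-stimulated DMSO wells and 100% = unstimulated DMSO wells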
Active calls of the source: *; · = no result shown. An excerpt weighted towards active compounds, which were near 3.8% of everything screened.

SMILES | Insulin prom inh | NPY-Y1 PAM-ag | NPY Y1 blocker | RAM network inh | NPY Y2 blocker | NPY-Y2 PAM-ag | NPY-Y1 confirm | NPY-Y2 counter | NPY-Y1 ag | NPY-Y2 ag | CNGC counter
O=[N+]([O-])c1cc(S(=O)(=O)Nc2cccc(Cl)c2)ccc1N/N=C/c1ccc(N2CCOCC2)cc1 | · | 65.7* | · | · | · | -6.4 | 53.1* | 61.0* | 44.1* | 61.4* | 46.8*
O=C1N(C2CCCC2)C[C@@H]2C[C@@H](c3cn[nH]c3-c3ccc(Cl)cc3)N3CCC[C@@]123 | · | 39.0* | -6.6 | -0.5 | · | 3.7 | 49.1* | 24.6 | 31.6* | 31.1* | 41.6*
O=c1[nH]c(Cc2cccs2)nc2scc(-c3ccc(Cl)cc3)c12 | · | 66.1* | · | · | · | 26.3 | 29.8 | 23.4 | 35.7* | 33.3* | 44.0*
CCOc1ccc(-n2c(N)c(C(=O)NCc3ccco3)sc2=S)cc1 | -20.5 | 24.1 | -1.9 | 1.1 | -0.8 | -20.1 | · | · | · | · | ·
Cc1ccc(NC(=O)COC(=O)c2ccc([N+](=O)[O-])o2)cc1S(=O)(=O)N1CCCCC1 | · | 40.7* | 8.7 | 2.5 | · | 5.4 | -6.5 | -2.3 | -13.8 | -4.1 | 5.1
CC(C)c1ccc2c(c1)CCC1C(C)(CN)CCCC21C (stereo not given) | · | 46.6* | · | · | · | 32.8 | 47.6* | 42.5* | 33.9* | 40.3* | 21.6
OCCC1CN(Cc2cc(F)ccc2-n2cccn2)CCN1C1CCCC1 (stereo not given) | · | -11.9 | · | · | · | -25.2 | · | · | · | · | ·
Cn1c(CSCc2ccc(Cl)cc2Cl)n[nH]c1=S | · | 64.7* | 0.4 | 0.1 | · | -15.6 | -2.8 | 1.8 | -0.5 | 7.5 | -8.7
O=[N+]([O-])c1cc(S(=O)(=O)N2CCCCCC2)ccc1Cl | · | 41.5* | -2.0 | 5.6 | · | 30.6 | 15.8 | 22.1 | 16.4 | 22.1* | 55.9*
CCN1CCCC1CNC(=O)c1ccc(Sc2ccccc2Cl)c([N+](=O)[O-])c1 (stereo not given) | 28.6 | 36.1* | 5.7 | -1.0 | · | 23.2 | 32.0 | 23.5 | 22.6* | 30.3* | 34.3*
COc1ccc(S(=O)(=O)Nc2ccccc2C(=O)Nc2nc(-c3ccc(F)cc3)cs2)cc1OC | 10.7 | 39.0* | -5.3 | 4.2 | 4.0 | 32.2 | -16.1 | 9.5 | -12.1 | 7.5 | -4.9
Cc1ccccc1OCC(O)CN1CCN(CC(O)COc2ccccc2C)CC1 (stereo not given) | -34.9 | 40.1* | -4.8 | 2.0 | · | 23.0 | 17.8 | 19.0 | 31.1* | 15.6* | 0.1
COc1cccc(NC(=O)c2ccc(NCCCN3CC(C)CC(C)C3)c([N+](=O)[O-])c2)c1 (stereo not given) | -25.0 | 37.8* | -0.8 | -0.5 | · | 16.3 | 43.5 | 26.2 | 16.0 | 13.7* | 31.0*
CC1=C(C)/C(=N\OS(=O)(=O)c2ccccc2)C=CC1=O | -183.3 | 69.7* | -4.8 | -1.8 | 2.9 | 12.3 | -0.8 | 12.8 | 0.9 | 12.8* | 0.0
CC(=O)N1CCN(Cc2nc3cc(NC(=O)Nc4ccccc4)ccc3n2C)CC1 | · | 17.3 | 5.5 | -1.5 | · | 4.6 | · | · | · | · | ·
Cc1cc(=O)cc(C)n1-c1ccccc1N1CCOCC1 | 58.3 | 21.1 | -0.1 | 0.3 | 0.3 | -2.0 | · | · | · | · | ·
CC(C)Cn1c(N)c(C(=O)COC(=O)c2cnc(Cl)c(Cl)c2)c(=O)n(C)c1=O | 63.6 | 41.6* | -3.3 | 0.7 | · | 24.5 | 38.0 | 41.8* | 33.3* | 24.0* | 15.9
Cc1ccc(NC(=O)C2CC(=O)N(CCc3ccccc3)C2)c(C)c1 (stereo not given) | · | 5.0 | 2.6 | -0.6 | · | -3.1 | · | · | · | · | ·
O=C(OCCCCN1C(=O)c2ccccc2C1=O)c1n[nH]c2ccccc12 | -21.6 | -18.4 | 7.3 | 2.1 | 6.9 | -0.5 | · | · | · | · | ·
O=C1c2ccccc2C(=O)c2c([N+](=O)[O-])ccc(O)c21 | · | 52.3* | · | · | · | -1.1 | 41.2 | 42.8* | 29.3* | 33.3* | 36.1*

Source: PubChem BioAssay
